Published values from different studies.

C=C(F)C(=O)N1CCN(c2nc(OC[C@@H]3CCCN3C)nc3c2CCN(c2cccc4cccc(Cl)c24)C3)C[C@@H]1CC#N  IC50 (PC-9; cell growth or viability; ATP luminescence): 2010 nM
NCCC(=O)NCc1ccccc1  IC50 (DH82; NO release; inhibitor; Griess; 24 h; LPS-stimulated): 158000 nM
COc1cc2c3c(n(CCCNCCO)c(=O)c2cc1OC)-c1nc2c(cc1C3=O)OCO2  IC50 (Raji; cell growth or viability; MTS; 72 h): 132 nM
O=C(CCNNC(=O)c1ccncc1)NCc1ccccc1  IC50 (DH82; PGE2 release; inhibitor; ELISA; 24 h; LPS-stimulated): > 200000 nM
CCCOc1nc(-c2cccc(O)c2)cc(-c2cc3ccccc3nc2N2CCOCC2)c1C#N  IC50 (NFS-60; cell growth or viability; MTT; 72 h): 151 nM
COc1ccc(-c2cc(-c3cccc(Br)c3)c3c(=O)n(C)c(=O)n(C)c3n2)cc1  IC50 (HCT-116; cell growth or viability; MTT; 48 h): 7880 nM
O=C(CCO)NCc1ccccc1  IC50 (DH82; NO release; inhibitor; Griess; 24 h; LPS-stimulated): 57500 nM
COc1ccc(-c2cc(-c3ccc(Br)cc3)c3c(=O)n(C)c(=O)n(C)c3n2)cc1  IC50 (HCT-116; cell growth or viability; MTT; 48 h): 10800 nM
CC1(C)CCC(CN2CCN(c3ccc(C(=O)NS(=O)(=O)c4ccc(NCC5CCOCC5)c([N+](=O)[O-])c4)c(Oc4cnc5[nH]ccc5c4)c3)CC2)=C(c2ccc(Cl)cc2)C1  IC50 (DOHH-2; cell growth or viability; ATP luminescence; 48 h): 77 nM
C=CC(=O)Nc1cc(Nc2nccc(-c3cn(C)c4ccccc34)n2)c(OC)cc1N(C)CCN(C)C  IC50 (PC-9; cell growth or viability; MTS; 72 h): 1440 nM
CN1Cc2c(N)cccc2C(=O)N1C1CCC(=O)NC1=O (stereo not shown)  IC50 (NCI-H929; cell growth or viability; CCK-8; 96 h): < 330 nM
Cc1c(C(=O)O)ccc2c3n(nc12)[C@@H]1[C@H](C3)N(CC2CC2)[C@@]2(C(=O)Nc3cc(Cl)ccc32)[C@H]1c1cccc(Cl)c1F  IC50 (SK-OV-3; cell growth or viability; ATP luminescence): > 50000 nM
COCCC(=O)NCc1ccccc1  IC50 (DH82; NO release; inhibitor; Griess; 24 h; LPS-stimulated): 171000 nM
CCOc1nc(-c2cccc(O)c2)cc(-c2cc3cc(Cl)ccc3nc2N2CCOCC2)c1C#N  IC50 (NFS-60; cell growth or viability; MTT; 72 h): 113 nM
NC(=O)c1ccncc1  IC50 (DH82; PGE2 release; inhibitor; ELISA; 24 h; LPS-stimulated): > 200000 nM
CCOc1nc(-c2cccc(O)c2)cc(-c2cc3ccccc3nc2N2CCOCC2)c1C#N  IC50 (NFS-60; cell growth or viability; MTT; 72 h): 85 nM
CCNCCCn1c2c(c3cc(OC)c(OC)cc3c1=O)C(=O)c1cc3c(nc1-2)OCO3  IC50 (Raji; cell growth or viability; MTS; 72 h): 125 nM
Cn1nnc2c(C(N)=O)ncn2c1=O  IC50 (U-87 MG; cell growth or viability; trypan blue; 72 h): 50000 nM
CCCOc1nc(-c2cccc(O)c2)cc(-c2cc3cc(OC)ccc3nc2N2CCOCC2)c1C#N  IC50 (NFS-60; cell growth or viability; MTT; 72 h): 64.6 nM
